Measured values from paper PMC3703919 (Clinical cancer research : an official journal of the …, 2009).

Tests used:
[1] = system: patients with advanced solid tumors; assay: Phase I dose escalation: toxicity assessment; assay type: in vivo, human
Summary of the method: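 Cohorts of three started at 100 μg/kg s.c. daily ×5 per 21-d cycle, with planned levels of 100–1,000 μg/kg. One DLT expanded a cohort to six. DLT was grade ≥3 toxicity at least possibly treatment-related, and MTD allowed ≤1/6 with DLT. Exam and labs ran weekly in cycle 1, then on day 1 of later cycles, graded by CTCAE v3.0.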

[2] = Pharmacokinetics: plasma Ang-; assay type: in vivo, human
[3] = 18 patients, 100-700 μg/kg s.c. daily x5 every 21 d, CTCAE v3.0, count

CC[C@H](C)[C@H](NC(=O)[C@H](Cc1ccc(O)cc1)NC(=O)[C@@H](NC(=O)[C@H](CCCNC(=N)N)NC(=O)[C@@H](N)CC(=O)O)C(C)C)C(=O)N[C@@H](Cc1c[nH]cn1)C(=O)N1CCC[C@H]1C(=O)O [Ang-(1-7), Angiotensin-(1-7)]
SAE possibly related to Ang-(1-7) ([1]; 400 μg/kg, one patient with metastatic pancreatic cancer, first cycle): grade 3 deep vein thrombosis
dose-limiting toxicities encountered ([1]; 700 μg/kg dose): stroke (grade 4) and reversible cranial neuropathy (grade 3)
Cerebrovascular ischemia, grade 2, adverse events at least possibly related to treatment [1, 3]: 0
Cerebrovascular ischemia, grade 3, adverse events at least possibly related to treatment [1, 3]: 0
Cerebrovascular ischemia, grade 4, adverse events at least possibly related to treatment [1, 3]: 1
Cerebrovascular ischemia, total, adverse events at least possibly related to treatment [1, 3]: 1
Fatigue, grade 2, adverse events at least possibly related to treatment [1, 3]: 2
Fatigue, grade 3, adverse events at least possibly related to treatment [1, 3]: 0
Fatigue, grade 4, adverse events at least possibly related to treatment [1, 3]: 0
Fatigue, total, adverse events at least possibly related to treatment [1, 3]: 2
Gingival regression, grade 2, adverse events at least possibly related to treatment [1, 3]: 1
Gingival regression, grade 3, adverse events at least possibly related to treatment [1, 3]: 0
Gingival regression, grade 4, adverse events at least possibly related to treatment [1, 3]: 0
Gingival regression, total, adverse events at least possibly related to treatment [1, 3]: 1
Hypocalcemia, grade 2, adverse events at least possibly related to treatment [1, 3]: 1
Hypocalcemia, grade 3, adverse events at least possibly related to treatment [1, 3]: 0
Hypocalcemia, grade 4, adverse events at least possibly related to treatment [1, 3]: 0
Hypocalcemia, total, adverse events at least possibly related to treatment [1, 3]: 1
Muscle weakness, grade 2, adverse events at least possibly related to treatment [1, 3]: 1
Muscle weakness, grade 3, adverse events at least possibly related to treatment [1, 3]: 0
Muscle weakness, grade 4, adverse events at least possibly related to treatment [1, 3]: 0
Muscle weakness, total, adverse events at least possibly related to treatment [1, 3]: 1
Musculoskeletal pain, grade 2, adverse events at least possibly related to treatment [1, 3]: 2
Musculoskeletal pain, grade 3, adverse events at least possibly related to treatment [1, 3]: 0
Musculoskeletal pain, grade 4, adverse events at least possibly related to treatment [1, 3]: 0
Musculoskeletal pain, total, adverse events at least possibly related to treatment [1, 3]: 2
Neuropathy, cranial, grade 2, adverse events at least possibly related to treatment [1, 3]: 0
Neuropathy, cranial, grade 3, adverse events at least possibly related to treatment [1, 3]: 1
Neuropathy, cranial, grade 4, adverse events at least possibly related to treatment [1, 3]: 0
Neuropathy, cranial, total, adverse events at least possibly related to treatment [1, 3]: 1
Orthostasis, grade 2, adverse events at least possibly related to treatment [1, 3]: 1
Orthostasis, grade 3, adverse events at least possibly related to treatment [1, 3]: 0
Orthostasis, grade 4, adverse events at least possibly related to treatment [1, 3]: 0
Orthostasis, total, adverse events at least possibly related to treatment [1, 3]: 1
Thrombosis/thrombus/embolism, grade 2, adverse events at least possibly related to treatment [1, 3]: 0
Thrombosis/thrombus/embolism, grade 3, adverse events at least possibly related to treatment [1, 3]: 1
Thrombosis/thrombus/embolism, grade 4, adverse events at least possibly related to treatment [1, 3]: 0
Thrombosis/thrombus/embolism, total, adverse events at least possibly related to treatment [1, 3]: 1
hematologic toxicity ([1]; all dose levels 100-700 μg/kg, 18 patients): No hematologic toxicity was observed
bleeding complications or episodes of hypertension ([1]; all dose levels, 18 patients): No bleeding complications or episodes of hypertension were observed
patients with mild muscle cramps ([1]; all dose levels, 18 patients): three
treatment-related deaths ([1]; all dose levels, 18 patients): no treatment-related deaths
recommended phase II dose ([1]; s.c. once daily for 5 consecutive days on a 3-week cycle): 0.4 mg/kg
Tmax ([2]; human, sc): 1 h
dose-dependent increases in drug exposure ([2]; s.c. 100-700 μg/kg, RIA): observed only at the highest dose level
